In the library only some 2.9% were active in any assay of this set; here they are far more common.
TRPC6 inh: inhibitors of mouse TRPC6 channel; Q61143; HEK293-TRPC6, membrane potential dye, ACh-evoked depolarization; stronger effect = lower value; B-score at 10 µM; 310,000 tested, 1.1% active;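 active = B-score under library mean minus 3 SD, initial fluorescence not abnormally high, positive integrated signal ratio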;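 note: B-score derived from integrated fluorescence ratio over the kinetic read; more negative B-score means stronger inhibition of depolarization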
TRPC4 agonist: TRPC4 (mouse) channel activation | Q9QUQ5 | HEK293 TRPC4beta/mu-opioid, Fluo4 calcium fluorescence; stronger effect = higher value | B-score at 10 µM | 310,000 tested, 0.49% active | AID 2237;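 active = B-score above 5 SD of library B-scores, and initial fluorescence ratio not above library mean plus 5 SD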;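 note: positive B-score marks a calcium rise read as TRPC4 activation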
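Test system: HEK293 cells stably co-expressing mouse TRPC4beta and mu-opioid receptor | Schedule: Fluo4 dye loading 45 min at room temperature, 110 s recording | Measured by: Kinetic Fluo4 calcium fluorescence, 5 s baseline at 1 Hz | Evaluation: B score of integrated ratio | Controls: Buffer (low) and maximal DAMGO (high)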
Kir21 inh: blocks the mouse Kir2.1 inward-rectifier potassium channel. P35561. HEK293-Kir2.1, FluxOR thallium flux fluorescence; stronger effect = lower value. B-score at 10 µM. 310,000 tested, 0.85% active;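 active = fluorescence ratio B-score at or below minus 3 SD of library scores, with starting-brightness B-score within 2 SD, cut at about -4.2 in these data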;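 note: channel flux triggered by added potassium and thallium sulfate stimulus; B-score of peak minus minimum fluorescence over baseline after thallium stimulus; more negative B-score means stronger Kir2.1 block with less thallium influx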
Target sequence (P35561 whole entry, looked up): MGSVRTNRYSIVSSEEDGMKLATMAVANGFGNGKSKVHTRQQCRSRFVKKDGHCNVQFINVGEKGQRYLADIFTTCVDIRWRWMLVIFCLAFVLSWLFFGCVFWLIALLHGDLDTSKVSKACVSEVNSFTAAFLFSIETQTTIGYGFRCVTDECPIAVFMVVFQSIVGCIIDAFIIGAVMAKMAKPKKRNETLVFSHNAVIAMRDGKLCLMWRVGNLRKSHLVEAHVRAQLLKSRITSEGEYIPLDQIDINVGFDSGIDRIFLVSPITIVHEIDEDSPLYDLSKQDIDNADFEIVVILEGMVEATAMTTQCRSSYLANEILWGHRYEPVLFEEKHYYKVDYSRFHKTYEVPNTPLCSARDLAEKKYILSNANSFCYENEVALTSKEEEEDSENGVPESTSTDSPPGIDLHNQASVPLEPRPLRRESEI
TRPC6 activator: activates the mouse TRPC6 cation channel; Q61143; HEK293-TRPC6 membrane potential dye fluorescence; stronger effect = higher value; B-score at 10 µM; 310,000 tested, 0.13% active; AID 2550;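 active = B-score of the integrated fluorescence ratio above library mean plus 3 SD, and starting fluorescence ratio within library mean plus 5 SD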;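 note: higher score means more depolarization so channel activation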
TRPC4 PAM: TRPC4 (mouse) allosteric potentiation; Q9QUQ5; HEK293 TRPC4beta/mu-opioid, DAMGO EC20, Fluo-4 Ca2+ flux; stronger effect = higher value; B-score at 10 µM; 310,000 tested, 0.42% active; AID 2227;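 active = B-score of calcium response area above 5 SD of library B-scores, with initial fluorescence ratio within 5 SD of library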;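 note: B-score of integrated fluorescence ratio over time as area under calcium response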
TRPC4 inh: inhibitors of mouse TRPC4 channel; Q9QUQ5; AID 2247; HEK293 TRPC4beta/mu-opioid, DAMGO-evoked Fluo4 calcium flux; stronger effect = lower value; 300,000 tested, 0.39% active; B-score at 10 µM;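 active = B-score over 3 SD under the library average, no early fluorescence shift, positive overall ratio signal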
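Assay system – HEK293 line stably carrying TRPC4beta and mu-opioid receptor · Doses – single dose · Detection – Fluo4 calcium-dye fluorescence, kinetic read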
TRPC4 spec 2: mouse TRPC4 off-target activity of TRPC6 inhibitors, second screen; shares compounds with TRPC6 inh; 920 tested, 42% active; AID 2776; HEK293 TRPC4/MOR, membrane potential dye fluorescence; channel activated by saturating DAMGO dose; inhibition, % at 10 µM;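 active = compounds whose fluorescence signal differed from control wells by over 3 SD, either direction, in both duplicate plates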
TRPC4 spec: tests whether TRPC6 inhibitors also affect mouse TRPC4; shares compounds with TRPC6 inh; HEK293 TRPC4/mu-opioid, membrane potential fluorescence; activity change, negative = inhibition, % at 10 µM; 920 tested, 61% active;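 active = rise or fall in signal beyond 3 SD of buffer-only wells in both replicate plates, either sign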;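 note: integrated kinetic ratio of fluorescence range over baseline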
HEK293 MPD ctr 2-1: parental HEK293 nonspecific activity of TRPC6 inhibitors, second screen; AID 2779; 920 tested, 31% active; parental HEK293 membrane potential dye fluorescence; maximal acetylcholine challenge after compound addition; shares compounds with TRPC6 inh; signal change vs control, % at 10 µM;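 active = membrane potential signal moving either way by over 3 SD of the maximum-effect control, in both duplicate plates, meaning non-specific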
HEK293 MPD ctr-1: counter-screen for TRPC6 inhibitors: effect in parental HEK293 cells; AID 2780; 920 tested, 60% active; shares compounds with TRPC6 inh; parental HEK293 membrane potential dye fluorescence; membrane potential signal change, % at 10 µM;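 active = membrane potential signal shifting up or down by more than 3 SD of buffer-only wells, on both duplicate plates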
HEK293 MPD ctr-2: checks TRPC6 modulator effects in parental HEK293 cells. shares compounds with TRPC6 inh. membrane potential dye fluorescence. membrane potential signal change, % at 10 µM. 2,400 tested, 51% active. AID 488924;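 active = membrane potential signal moves up or down beyond 5 SD from buffer-only wells, on both duplicate plates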
HEK293 MPD ctr 2-2: second check of TRPC6 modulator effects in parental HEK293 cells. shares compounds with TRPC6 inh. membrane potential dye fluorescence; after compound, maximal acetylcholine stimulation. inhibition, % at 10 µM. 2,400 tested, 14% active. AID 488926;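 active = membrane potential signal drops by more than 5 SD from the mean control signal, in both duplicate plates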;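 note: plate controls were acetylcholine ECmax control wells for no effect and buffer only wells for full effect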
TRPC4/MOR mod: mouse TRPC4 off-target activity of TRPC6 modulators | AID 488927 | HEK293 TRPC4/mu-opioid, membrane potential fluorescence | shares compounds with TRPC6 inh | 2,400 tested, 69% active | percent change from control (negative = decrease, positive = increase), % at 10 µM;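 active = membrane potential signal moved up or down beyond 5 SD of buffer control wells, in both duplicate plates, actives on both sides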;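 note: plate controls were assay buffer wells for no effect and DAMGO maximal-effect wells for full effect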
TRPC4/MOR inh 2: second check of whether TRPC6 modulators also affect mouse TRPC4; HEK293 TRPC4/mu-opioid, membrane potential dye fluorescence; stimulated with maximal-effect DAMGO; AID 488928; inhibition, % at 10 µM; shares compounds with TRPC6 inh; 2,400 tested, 55% active;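 active = drop in membrane potential signal beyond 5 SD of the control wells in both duplicate plates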;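 note: TRPC4 counter screen for TRPC6 hits run under conditions tuned for TRPC6 not TRPC4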
TRPC6 block conf: confirmation of mouse TRPC6 inhibitors; shares compounds with TRPC6 inh; HEK293-TRPC6, membrane potential dye, ACh-evoked depolarization; inhibition, % at 10 µM; 3,300 tested, 43% active; AID 488960;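 active = fluorescence ratio falls more than 5 SD below the full-stimulation control mean, in both duplicate runs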;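 note: integrated fluorescence ratio of peak minus minimum over baseline after agonist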
TRPC6 act conf: mouse TRPC6 activator confirmation; 2,800 tested, 11% active; HEK293-TRPC6 membrane potential dye fluorescence, FDSS; shares compounds with TRPC6 inh; activation, % at 10 µM; AID 488961;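 active = ratio signal rise beyond 5 SD above unstimulated control wells' mean, seen in both duplicate runs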;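 note: plate controls were buffer EC0 wells for no effect and acetylcholine ECmax response for full effect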
Starred values were filed as active, the others as inactive; i = inactive; / = no result given.

SMILES	TRPC6 inh	TRPC4 agonist	Kir21 inh	TRPC6 activator	TRPC4 PAM	TRPC4 inh	HEK293 MPD ctr-2	HEK293 MPD ctr 2-2	TRPC4/MOR mod	TRPC4/MOR inh 2	TRPC6 block conf	TRPC6 act conf	others
O=C(c1ccc(Cl)cc1)N1CCOc2ccccc21	i	i	-0.44	i	i	i	/	/	/	/	/	/
Cc1occc1C(=O)N1CCN(S(=O)(=O)c2ccccc2)CC1	i	i	2.5	i	i	i	/	/	/	/	/	/
COc1cc(CNC2CCCCCCC2)cc(Cl)c1OCC(N)=O	i	i	-0.99	i	i	i	/	/	/	/	/	/
COc1ccc(-c2c[n+]3c(n2-c2ccccc2)SCC3)cc1OC	i	i	0.37	i	i	i	/	/	/	/	/	/
CN1CCN(c2ccccc2/C=C2/C(=O)Nc3ccccc32)CC1	-5*	i	0.26	i	i	i	120%*	i	46%*	72%*	i	/
CN1CCN(/N=C/c2nc(-c3cccc([N+](=O)[O-])c3)n3ccccc23)CC1	-5.2*	i	0.16	i	i	i	-165%*	i	-30%*	46%*	51%*	i
OC(C#CCCN1CCCCC1)(c1ccccc1)C1CCCCC1 (stereo unspecified)	-7.5*	i	-1.3	i	i	i	/	/	/	/	75%*	/	TRPC4 spec 2=i;TRPC4 spec=23%*;HEK293 MPD ctr 2-1=i;HEK293 MPD ctr-1=15%*
Cn1nc(-c2ccccc2)c(CN2CCN(c3ncccn3)CC2)c1Cl	i	i	-2.7	i	i	i	/	/	/	/	/	/
CCN(CC)c1ccc(C=C2C(=O)OC(C)(C(C)(C)C)OC2=O)cc1 (stereo unspecified)	i	i	-1.9	46*	i	i	i	i	102%*	i	i	i
O=C(c1ccncc1)N1N=C(C2CCCCC2)CC1(O)C(F)(F)F (stereo unspecified)	-5.8*	i	-1.1	i	i	i	i	i	i	i	i	i
CC(CC(=O)N1CCN(c2ccccc2)CC1)S(=O)(=O)c1ccc2c(c1)NC(=O)CO2 (stereo unspecified)	i	i	-0.23	i	i	i	/	/	/	/	/	/
CCN(Cc1ccccc1)S(=O)(=O)c1ccc2c(c1)NC(=O)CC(=O)N2	i	i	-2.2	i	i	i	/	/	/	/	/	/
Cn1c2ccc(F)cc2c2nnc(SCCN3CCCCC3)nc21	-7.4*	i	0.04	i	i	i	/	/	/	/	i	i	TRPC4 spec 2=76%*;TRPC4 spec=-13%*;HEK293 MPD ctr 2-1=16%*;HEK293 MPD ctr-1=-204%*
COc1ccc(-c2cn(-c3ccc(SC(F)F)cc3)c3[n+]2CCC3)cc1OC	-6.3*	i	1.3	i	i	i	-137%*	128%*	-20%*	38%*	64%*	i
COc1ccc2c(COC(=O)CCS(=O)(=O)c3ccc(C)cc3)cc(=O)oc2c1	-5.3*	i	-2.1	i	i	i	i	i	i	i	i	i
CCCCn1c2c(c(=N)c3ccccc31)CCC2	-7.2*	i	0.28	i	i	i	/	/	/	/	83%*	i	TRPC4 spec 2=60%*;TRPC4 spec=-29%*;HEK293 MPD ctr 2-1=-20%*;HEK293 MPD ctr-1=-508%*
COc1ccc(CNc2nc3ccccc3n2CCN2CCCCC2)c(OC)c1	-10*	i	-3.7	i	i	i	/	/	/	/	i	i	TRPC4 spec 2=42%*;TRPC4 spec=9.3%*;HEK293 MPD ctr 2-1=252%*;HEK293 MPD ctr-1=7.9%*
CCCN(CC(=O)Nc1ccccc1C)C(=O)c1ccc(=O)n(Cc2ccccc2)n1	-5.1*	i	0.64	i	i	i	90%*	i	16%*	i	i	i
CCc1nc(N=C(N)N)nc2ccccc12	i	i	-0.02	i	i	i	/	/	/	/	/	/
COc1ccc(CCNCc2ccc(OCc3ccc(Cl)nc3)c(OC)c2)cc1OC	-6*	i	-0.68	i	i	i	i	i	i	72%*	44%*	i
COc1ccc2oc(C(=O)OCC(=O)N(C)CC(=O)Nc3ccc(F)cc3)c(C)c2c1	i	i	-0.01	i	i	i	/	/	/	/	/	/
C=CCOc1ccc2nnc(C)n2n1	i	i	-0.67	i	i	i	/	/	/	/	/	/
CCC(C)C(NC(N)=O)C(=O)Nc1ccc(OCc2ccccc2)cc1 (stereo unspecified)	i	i	1.5	i	i	i	/	/	/	/	/	/
CN(C)S(=O)(=O)c1ccc(C(=O)Nc2nnc(-c3ccc4c(c3)CCCC4)o2)cc1	-5.6*	i	-0.29	i	i	i	i	i	i	i	i	i
COc1cc(N2N=C(c3ccccc3)CC2c2ccccc2)c(C=O)cc1C=O (stereo unspecified)	i	i	3.1	i	i	i	/	/	/	/	/	/
COc1ccccc1N1CCN(C(=O)c2cc(-c3ccccc3O)on2)CC1	-5.9*	i	0.17	i	i	i	i	i	i	i	i	i

Screens (PubChem)
